The source of these data is ChEMBL document CHEMBL4680229, “Design, synthesis and bioactivity study of N-salicyloyl tryptamine derivatives as multifunctional agents for the treatment of neuroinflammation” (Eur J Med Chem, 2020).

A short description of data set [1]: Antioxidant activity assessed as DPPH radical scavenging activity incubated for 30 mins. The data set is classed as functional. An outline of the steps: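 Compound in ethanol at 2.5–40 μM final, mixed 1:1 with 700 μmol/L ethanolic DPPH; 30 min in the dark at room temperature, absorbance at 515 nm. Serotonin used as standard; EC50 from three independent experiments.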
(The DPPH test is a chemical assay of radical scavenging.)

The nature of data set [2]: Tmax in Sprague-Dawley rat at 50 mg/kg, ip up to 24 hrs by LC-MS analysis. It is filed as ADME, organism-based. The conditions noted are these: in vivo. In short, it runs like this: (§1)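 Male Sprague-Dawley rats, six per group, single 50 mg/kg intraperitoneal dose; parameters derived by non-compartmental analysis using the linear trapezoidal method; mean ± SD, n = 6.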

Data set [3] can be described thus: Cmax in Sprague-Dawley rat at 50 mg/kg, ip up to 24 hrs by LC-MS analysis. The note with it: in vivo. It is filed as ADME, organism-based. Also on record: route intraperitoneal, dose 50 mg/kg, time <=24. An outline of the steps:
as §1

The nature of data set [4]: Induction of apoptosis in LPS-induced hippocampal neuroinflammatory Kunming mouse model at 50 mg/kg, ip administered bid for 6 days by Nissl staining based microscopic method. It is filed as organism-based. The conditions noted are these: in vivo, 144 h, time 6 day. In short, it runs like this:
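Male Kunming mice (8 weeks, 20–25 g, n = 10/group) were anaesthetised with i.p. chloral hydrate, then given LPS (3 μL of 10 mg/mL) into the lateral ventricle at 0.5 μL/min; sham mice received 3 μL saline. Compound was then given i.p. at 50 mg/kg in saline with 1% methyl cellulose for six consecutive days. Behaviour and deaths were recorded, and hippocampal slices were Nissl-stained.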

Data set [5] is described as follows: Half life in Sprague-Dawley rat at 50 mg/kg, ip up to 24 hrs by LC-MS analysis. The data set is classed as ADME, organism-based. The note with it: in vivo. An outline of the steps:
as §1

A word on the EC50: it is the concentration that produces a half-maximal response. In general, Tmax refers to the time at which the peak concentration occurs. The term Cmax denotes the maximum level reached in the sampled fluid or tissue. For orientation: half-life means the time in which the quantity being followed falls by half. A low value points to rapid decline.

As for `COc1ccc2[nH]cc(CCNC(C)=O)c2c1` [MELATONIN], the EC50 in data set [1] was > 40 µM. In data set [2], the time to peak (Tmax) is 11.4 min. The molecule further displayed a Cmax in data set [3] of 1150 ng/mL. In data set [4], the Activity entry is “Toxic”. In data set [5], this molecule had a half-life of 32.4 min.
